Results as given in ChEMBL document CHEMBL5046294, “Rational Design, Chemical Syntheses, and Biological Evaluations of Peripherally Selective Mu Opioid Receptor Ligands as Potential Opioid Induced Constipation Treatment” (J Med Chem, 2022).
Activity calls are given as the source filed them.

Experiments:
Mus musculus [1] = test: Antinociceptive activity against Swiss Webster mouse assessed as tail withdrawal latency from warm water by measuring maximum possible effect at 10 mg/kg, sc measured after 20 mins by warm water tail immersion assay; format: functional
In short: (§1)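 Male Swiss Webster mice, 5–8 weeks, 25–35 g, 6 per group. Tail immersed (distal third) in water at 56 ± 0.1 °C. Mice included only with baseline latency 2–4 s. Compound 10 mg/kg s.c.; in the challenge arm it was given 5 min before morphine 10 mg/kg s.c. Latency read 20 min after injection, 10-s cutoff. %MPE = (test − control)/(10 − control) × 100. Dunnett-corrected one-way ANOVA.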

Mus musculus [2] = test: Reversal of morphine induced constipation in Swiss Webster mouse at 10 mg/kg, po for 5 mins followed by morphine addition measured after 20 mins by carmine red dye assay relative to control; format: functional; details: time 25 min
In short: (§2)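 Male Swiss Webster mice, 5–6 per group, housed singly. Compound or vehicle given s.c. or by oral gavage 5 min before morphine (10 or 5 mg/kg) or vehicle. 20 min after morphine, 0.2 mL of 6% carmine red in 0.5% CMC given orally (time 0). Time to first red pellet recorded, 6-h cutoff. Dunnett-corrected one-way ANOVA.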

[3] = molecular target: T1, Delta-type opioid receptor (Homo sapiens, UniProt P41143); test: Binding affinity to human delta opioid receptor in presence of SNC80 incubated for 1.5 hrs by competitive radioligand binding assay
In short: (§3)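 Competition binding. Membranes (30 μg protein) from CHO cells with mouse MOR or KOR, or human DOR. Incubated with radioligand and varying test concentrations in TME buffer, pH 7.4, 1.5 h at 30 °C. Filtration harvest. Nonspecific binding defined with 5 μM naltrexone (MOR), U50,488 (KOR) or SNC80 (DOR). IC₅₀ by nonlinear regression, converted to Ki by Cheng-Prusoff. Selectivity ratios taken from these Ki values. At least three independent experiments.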

Mus musculus [4] = test: Gastroprokinetic activity in Swiss Webster mouse assessed as stimulation of gastrointestinal motility by measuring time required to defecation of red fecal pellet at 10 mg/kg, po incubated for 5 mins followed by morphine addition at 10 mg/kg and measured after 20 mins by carmine red dye assay; format: functional; details: time 25 min; in short: as §2
Mus musculus [5] = organism: Mus musculus; test: Selectivity index, ratio of Ki for binding affinity to mouse kappa opioid receptor to Ki for binding affinity to mouse mu opioid receptor; in short: as §3
[6] = molecular target: Mu-type opioid receptor (Mus musculus) (UniProt P42866); test: Antagonist activity at mouse mu opioid receptor expressed in CHO cell membrane assessed as reduction in DAMGO-induced […]-GTPgammaS binding by measuring maximal efficacy incubated for 1.5 hrs by liquid scintillation counting method relative to control; format: functional, cell membranes
In short: (§4)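 [³⁵S]GTPγS binding. Membranes (10 μg protein) from CHO cells expressing MOR, KOR or DOR. Buffer TME (50 mM Tris, 3 mM MgCl₂, 0.2 mM EGTA, pH 7.4) with 100 mM NaCl, 20 μM GDP and 0.1 nM [³⁵S]GTPγS. Test compound at varying concentrations. Incubation 1.5 h at 30 °C. Nonspecific binding with 20 μM unlabeled GTPγS. Reference full agonist at 3 μM: DAMGO (MOR), U50488H (KOR), SNC80 (DOR). Filtration, then scintillation counting. Duplicates, at least three repeats.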

Mus musculus [7] = test: Gastroprokinetic activity in Swiss Webster mouse assessed as stimulation of gastrointestinal motility by measuring time required to defecation of red fecal pellet at 10 mg/kg, sc incubated for 5 mins followed by morphine addition at 10 mg/kg and measured after 20 mins by carmine red dye assay; format: functional; details: time 25 min; in short: as §2
[8] = Selectivity index, ratio of Ki for binding affinity to human delta opioid receptor to Ki for binding affinity to mouse mu opioid receptor; in short: as §3
Mu-type opioid receptor [9] = molecular target: T2, Mu-type opioid receptor (Mus musculus, UniProt P42866); test: Binding affinity to mouse mu opioid receptor expressed in CHO cells in presence of naltrexone incubated for 1.5 hrs by competitive radioligand binding assay; format: cell-based; in short: as §3
Mus musculus [10] = test: Antinociceptive activity against sc dosed Swiss Webster mouse model assessed as effect on morphine induced antinociception by measuring tail withdrawal latency from warm water incubated for 5 mins followed by morphine addition measured after 20 mins by warm water tail immersion assay; format: functional; details: for Activity: time 25.0 min; in short: as §1
[11] = molecular target: T3, Kappa-type opioid receptor (Mus musculus, UniProt P33534); test: Binding affinity to mouse kappa opioid receptor expressed in CHO cells in presence of U50488 incubated for 1.5 hrs by competitive radioligand binding assay; format: cell-based; in short: as §3
Mus musculus [12] = test: Gastroprokinetic activity in Swiss Webster mouse assessed as stimulation of gastrointestinal motility by measuring time required to defecation of red fecal pellet at 10 mg/kg, po incubated for 5 mins followed by morphine addition at 5 mg/kg and measured after 20 mins by carmine red dye assay; format: functional; details: time 25 min; in short: as §2
Mus musculus [13] = test: Reversal of morphine induced constipation in Swiss Webster mouse at 10 mg/kg, po for 5 mins followed by morphine addition at 5 mg/kg and measured after 20 mins by carmine red dye assay; format: functional; in short: as §2
Mu-type opioid receptor [14] = molecular target: T2, Mu-type opioid receptor; test: Antagonist activity at mouse mu opioid receptor expressed in CHO cell membrane assessed as reduction in DAMGO-induced […]-GTPgammaS binding incubated for 1.5 hrs by liquid scintillation counting method; format: functional, cell membranes
[15] = molecular target: T4, Kappa-type opioid receptor (Homo sapiens, UniProt P41145); test: Antagonist activity at human recombinant kappa opioid receptor assessed as reduction in U50,488H-induced […]-GTPgammaS binding; format: functional
Mu-type opioid receptor [16] = molecular target: Mu-type opioid receptor (Homo sapiens, UniProt P35372); test: Antagonist activity at human recombinant mu opioid receptor assessed as reduction in DAMGO-induced […]-GTPgammaS binding; format: functional
[17] = molecular target: T4, Kappa-type opioid receptor; test: Displacement of [3H]-U69593 from human recombinant kappa opioid receptor by radioligand binding assay
[18] = molecular target: T4, Kappa-type opioid receptor; test: Antagonist activity at kappa opioid receptor (unknown origin) expressed in CHO cell membrane assessed as reduction in U50,488H -induced […]-GTPgammaS binding by measuring maximal efficacy incubated for 1.5 hrs by liquid scintillation counting method relative to control; format: functional, cell membranes; in short: as §4
[19] = molecular target: T3, Kappa-type opioid receptor; test: Antagonist activity at kappa opioid receptor (unknown origin) expressed in CHO cell membrane assessed as reduction in U50,488H-induced […]-GTPgammaS binding incubated for 1.5 hrs by liquid scintillation counting method; format: functional, cell membranes
[20] = molecular target: T1, Delta-type opioid receptor; test: Antagonist activity at human delta opioid receptor expressed in CHO cell membrane assessed as reduction in SNC80-induced […]-GTPgammaS binding incubated for 1.5 hrs by liquid scintillation counting method; format: functional, cell membranes
[21] = molecular target: T1, Delta-type opioid receptor; test: Antagonist activity at human delta opioid receptor expressed in CHO cell membrane assessed as reduction in SNC80-induced […]-GTPgammaS binding by measuring maximal efficacy incubated for 1.5 hrs by liquid scintillation counting method relative to control; format: functional, cell membranes; in short: as §4
Mus musculus [22] = test: Antinociceptive activity against Swiss Webster mouse assessed as tail withdrawal latency from warm water by measuring maximum possible effect at 10 mg/kg, sc incubated for 5 mins followed by morphine addition measured after 20 mins by warm water tail immersion assay; format: functional; details: time 25 min; in short: as §1

Structure (SMILES) | Activity (Mus musculus [1]) | Ki [3] | Ratio Ki (Mus musculus [5]) | Emax [6] | Ratio Ki [8] | Ki (Mu-type opioid receptor [9]) | Activity (Mus musculus [10]) | Ki [11] | EC50 (Mu-type opioid receptor [14]) | further results
O=C(Cc1cn[nH]c1)N[C@@H]1CC[C@@]2(O)[C@H]3Cc4ccc(O)c5c4[C@@]2(CCN3CC2CC2)[C@H]1O5 | inactive | 66.6 nM | 82 | 22.2% | 390 | 0.17 nM | inactive | 13.9 nM | – | Activity (Mus musculus [2]): 40%; Time (Mus musculus [4]): 69 min; Time (Mus musculus [7]): 174 min
O=C(N[C@@H]1CC[C@@]2(O)[C@H]3Cc4ccc(O)c5c4[C@@]2(CCN3CC2CC2)[C@H]1O5)c1ccncc1 | – | – | – | – | – | – | – | – | – | Time (Mus musculus [12]): 151 min; Activity (Mus musculus [13]; time 25.0 min): inactive
O=C(Cc1cn[nH]c1)N[C@H]1CC[C@@]2(O)[C@H]3Cc4ccc(O)c5c4[C@@]2(CCN3CC2CC2)[C@H]1O5 | inactive | 3440 nM | 118 | 28.4% | 3920 | 0.88 nM | inactive | 104 nM | 8.17 nM | Activity (Mus musculus [2]): 39%; Time (Mus musculus [4]): 70 min; Time (Mus musculus [7]): 172 min
C[N@+]1(CC2CC2)CC[C@]23c4c5ccc(O)c4O[C@H]2C(=O)CC[C@@]3(O)[C@H]1C5 [METHYLNALTREXONE] | – | – | – | – | – | – | – | – | – | Time (Mus musculus [12]): 111 min; Activity (Mus musculus [13]; time 25.0 min): inactive; EC50 [15]: > 10000 nM; EC50 (Mu-type opioid receptor [16]): > 10000 nM; Ki [17]: 32.1 nM
O=C(Cc1cc[nH]n1)N[C@H]1CC[C@@]2(O)[C@H]3Cc4ccc(O)c5c4[C@@]2(CCN3CC2CC2)[C@H]1O5 | inactive | 195 nM | – | – | – | 1.05 nM | inactive | 154 nM | 6.17 nM | Emax ([18]; filed as antagonist): 49.9%; Time (Mus musculus [4]): 57 min; EC50 [19]: 99 nM; EC50 [20]: 20.5 nM; Time (Mus musculus [7]): 154 min; Emax ([21]; filed as antagonist): 69.3%
O=C(N[C@@H]1CC[C@@]2(O)[C@H]3Cc4ccc(O)c5c4[C@@]2(CCN3CC2CC2)[C@H]1O5)c1cnc[nH]1 | inactive | 209 nM | – | – | – | 0.58 nM | inactive | 18.8 nM | 1.15 nM | Activity (Mus musculus [2]): 38%; Emax [18]: 9.03%; Time (Mus musculus [12]): 27 min; Time (Mus musculus [4]): 71 min; Activity (Mus musculus [13]; time 25 min): 75%; EC50 [19]: 11.7 nM; Time (Mus musculus [7]): 137 min; Emax [21]: 22.1%
O=C(N[C@H]1CC[C@@]2(O)[C@H]3Cc4ccc(O)c5c4[C@@]2(CCN3CC2CC2)[C@H]1O5)c1cnc[nH]1 | inactive | 32.5 nM | 2 | 20.7% | 29 | 1.11 nM | inactive | 2.76 nM | 4.42 nM | –
O=C(CCc1ncc[nH]1)N[C@@H]1CC[C@@]2(O)[C@H]3Cc4ccc(O)c5c4[C@@]2(CCN3CC2CC2)[C@H]1O5 | inactive | 55.8 nM | 1 | 17.7% | 99 | 0.57 nM | inactive | 0.57 nM | 1.24 nM | –
O=C(N[C@H]1CC[C@@]2(O)[C@H]3Cc4ccc(O)c5c4[C@@]2(CCN3CC2CC2)[C@H]1O5)c1ncc[nH]1 | inactive | 70.9 nM | 4 | 7.85% | 152 | 0.47 nM | – | 1.77 nM | 2.01 nM | AD50 (Mus musculus [10]; time 25 min): 5.3 mg/kg; MPE (Mus musculus [22]): 9.2%
O=C(N[C@@H]1CC[C@@]2(O)[C@H]3Cc4ccc(O)c5c4[C@@]2(CCN3CC2CC2)[C@H]1O5)c1cc[nH]n1 | inactive | 14.5 nM | 3 | 10.9% | 52 | 0.28 nM | inactive | 0.95 nM | 1.83 nM | –
O=C(N[C@@H]1CC[C@@]2(O)[C@H]3Cc4ccc(O)c5c4[C@@]2(CCN3CC2CC2)[C@H]1O5)c1ncc[nH]1 | inactive | 146 nM | 11 | 7.5% | 335 | 0.44 nM | inactive | 4.8 nM | 1.74 nM | MPE (Mus musculus [22]): 32.7%
O=C(N[C@H]1CC[C@@]2(O)[C@H]3Cc4ccc(O)c5c4[C@@]2(CCN3CC2CC2)[C@H]1O5)c1cc[nH]n1 | inactive | 21.2 nM | 2 | 19.6% | 35 | 0.61 nM | inactive | 1.05 nM | 2.33 nM | –
O=C(CCc1cnc[nH]1)N[C@H]1CC[C@@]2(O)[C@H]3Cc4ccc(O)c5c4[C@@]2(CCN3CC2CC2)[C@H]1O5 | inactive | 21.5 nM | 6 | 25.4% | 106 | 0.2 nM | inactive | 1.21 nM | 9.47 nM | –
O=C(N[C@H]1CC[C@@]2(O)[C@H]3Cc4ccc(O)c5c4[C@@]2(CCN3CC2CC2)[C@H]1O5)c1cn[nH]c1 | inactive | 37.5 nM | 8 | 23.1% | 64 | 0.59 nM | inactive | 4.7 nM | 1.24 nM | –
O=C(CCc1cc[nH]n1)N[C@H]1CC[C@@]2(O)[C@H]3Cc4ccc(O)c5c4[C@@]2(CCN3CC2CC2)[C@H]1O5 | inactive | 217 nM | 6 | 22.2% | 433 | 0.5 nM | inactive | 2.75 nM | 4.22 nM | –
